Data taken from the M2OR odorant receptor database.

What was measured:
Conditions in all cases: stereoisomer not certain
OR4D1 (Homo sapiens) = OR4D1 (Homo sapiens) (UniProt Q15615)
Procedure, shortened: (§1)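 Each receptor–molecule pair is labelled responsive or non-responsive (inactive) according to whether the original authors judged the measured signal statistically different from baseline. The data were taken from the main text and supplementary material of published papers and checked for typos and inconsistencies. Assay methods differed by source, with transient luciferase assays in mammalian cell lines being common.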

OR4D10 (Homo sapiens) = OR4D10 (Homo sapiens) (UniProt Q8NGI6)
OR4D10 (Homo sapiens), sequence (Q8NGI6 whole entry): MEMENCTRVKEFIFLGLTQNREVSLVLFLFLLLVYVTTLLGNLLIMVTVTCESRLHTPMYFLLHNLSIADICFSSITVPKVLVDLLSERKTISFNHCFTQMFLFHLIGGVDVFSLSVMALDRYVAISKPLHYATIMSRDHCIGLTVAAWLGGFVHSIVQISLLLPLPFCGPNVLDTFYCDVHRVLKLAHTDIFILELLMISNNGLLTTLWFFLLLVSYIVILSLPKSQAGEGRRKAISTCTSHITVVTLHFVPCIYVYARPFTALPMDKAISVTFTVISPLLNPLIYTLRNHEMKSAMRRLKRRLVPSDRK
Procedure, shortened: as §1

OR4D11 (Homo sapiens) = OR4D11 (Homo sapiens) (UniProt Q8NGI4)
OR4D11 (Homo sapiens), sequence (Q8NGI4 whole entry): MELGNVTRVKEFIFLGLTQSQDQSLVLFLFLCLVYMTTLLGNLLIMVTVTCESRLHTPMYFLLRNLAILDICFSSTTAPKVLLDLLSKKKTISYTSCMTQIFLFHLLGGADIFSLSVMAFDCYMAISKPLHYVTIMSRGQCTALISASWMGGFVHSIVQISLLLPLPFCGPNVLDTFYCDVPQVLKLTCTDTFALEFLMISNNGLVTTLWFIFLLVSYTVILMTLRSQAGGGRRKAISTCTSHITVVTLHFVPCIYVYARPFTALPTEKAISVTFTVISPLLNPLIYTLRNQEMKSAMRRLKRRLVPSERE
Procedure, shortened: as §1

OR4D2 (Homo sapiens) = OR4D2 (Homo sapiens) (UniProt P58180)
OR4D2 (Homo sapiens), sequence (P58180 whole entry): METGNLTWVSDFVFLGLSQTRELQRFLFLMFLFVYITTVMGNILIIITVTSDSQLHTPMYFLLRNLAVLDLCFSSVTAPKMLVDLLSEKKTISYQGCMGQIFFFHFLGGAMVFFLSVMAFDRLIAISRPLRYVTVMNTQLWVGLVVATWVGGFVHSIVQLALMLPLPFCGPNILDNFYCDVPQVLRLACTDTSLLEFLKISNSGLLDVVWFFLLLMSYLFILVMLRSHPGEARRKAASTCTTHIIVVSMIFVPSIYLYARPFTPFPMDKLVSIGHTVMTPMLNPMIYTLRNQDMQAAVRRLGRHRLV
Procedure, shortened: as §1

OR4D5 (Homo sapiens) = OR4D5 (Homo sapiens) (UniProt Q8NGN0)
OR4D5 (Homo sapiens), sequence (Q8NGN0 whole entry): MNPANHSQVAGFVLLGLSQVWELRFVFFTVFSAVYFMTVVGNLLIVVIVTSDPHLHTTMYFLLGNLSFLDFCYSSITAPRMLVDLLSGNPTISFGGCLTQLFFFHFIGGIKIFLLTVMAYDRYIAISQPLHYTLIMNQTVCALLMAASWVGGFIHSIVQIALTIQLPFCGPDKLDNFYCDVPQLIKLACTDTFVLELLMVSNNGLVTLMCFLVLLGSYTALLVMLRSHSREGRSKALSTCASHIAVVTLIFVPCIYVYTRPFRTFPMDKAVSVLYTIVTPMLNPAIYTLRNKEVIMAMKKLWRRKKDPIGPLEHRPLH
Procedure, shortened: as §1

OR4CD V133I = system: OR4CD V133I
OR4CD V133I, sequence (as listed by the source, stated change not applied): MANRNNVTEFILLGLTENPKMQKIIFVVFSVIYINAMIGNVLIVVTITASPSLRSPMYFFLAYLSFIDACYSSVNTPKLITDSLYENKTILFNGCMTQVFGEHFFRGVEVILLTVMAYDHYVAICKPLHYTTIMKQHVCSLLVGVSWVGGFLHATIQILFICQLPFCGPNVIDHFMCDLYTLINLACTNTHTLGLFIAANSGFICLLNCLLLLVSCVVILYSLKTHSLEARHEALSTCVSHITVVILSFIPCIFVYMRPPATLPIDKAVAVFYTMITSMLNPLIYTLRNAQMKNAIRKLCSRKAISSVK
Procedure, shortened: as §1

OR4CF = system: OR4CF
OR4CF, sequence (as listed by the source): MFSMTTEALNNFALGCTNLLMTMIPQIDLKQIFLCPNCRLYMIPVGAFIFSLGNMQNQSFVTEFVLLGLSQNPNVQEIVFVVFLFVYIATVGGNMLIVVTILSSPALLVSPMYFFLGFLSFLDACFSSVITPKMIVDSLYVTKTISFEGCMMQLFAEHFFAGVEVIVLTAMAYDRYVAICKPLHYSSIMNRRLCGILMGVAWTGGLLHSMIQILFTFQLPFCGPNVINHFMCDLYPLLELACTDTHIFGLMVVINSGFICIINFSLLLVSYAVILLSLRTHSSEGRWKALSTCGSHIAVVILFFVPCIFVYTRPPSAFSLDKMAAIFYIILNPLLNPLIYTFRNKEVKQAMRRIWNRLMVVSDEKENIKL
Procedure, shortened: as §1

OR4CG T76A = system: OR4CG T76A
OR4CG T76A, sequence (as listed by the source, stated change not applied): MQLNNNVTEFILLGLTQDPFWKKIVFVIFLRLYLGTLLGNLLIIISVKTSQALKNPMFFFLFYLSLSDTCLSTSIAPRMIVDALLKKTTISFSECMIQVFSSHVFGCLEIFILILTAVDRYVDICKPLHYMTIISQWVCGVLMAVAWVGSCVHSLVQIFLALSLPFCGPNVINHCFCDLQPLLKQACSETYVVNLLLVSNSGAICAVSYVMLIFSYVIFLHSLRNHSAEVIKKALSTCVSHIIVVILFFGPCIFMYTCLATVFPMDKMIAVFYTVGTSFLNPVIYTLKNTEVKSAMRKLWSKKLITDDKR
Procedure, shortened: as §1

OR4D1 = system: OR4D1
OR4D1, sequence (as listed by the source): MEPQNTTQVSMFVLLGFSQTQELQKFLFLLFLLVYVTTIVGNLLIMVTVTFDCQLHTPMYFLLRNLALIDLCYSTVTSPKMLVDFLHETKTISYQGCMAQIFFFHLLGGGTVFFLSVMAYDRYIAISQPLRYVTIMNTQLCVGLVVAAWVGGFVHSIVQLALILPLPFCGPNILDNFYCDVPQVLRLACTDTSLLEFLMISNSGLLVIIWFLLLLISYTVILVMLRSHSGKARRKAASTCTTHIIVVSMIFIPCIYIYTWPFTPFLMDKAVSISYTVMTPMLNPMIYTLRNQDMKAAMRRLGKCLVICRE
Procedure, shortened: as §1

OR4D2 = system: OR4D2
OR4D2, sequence (as listed by the source): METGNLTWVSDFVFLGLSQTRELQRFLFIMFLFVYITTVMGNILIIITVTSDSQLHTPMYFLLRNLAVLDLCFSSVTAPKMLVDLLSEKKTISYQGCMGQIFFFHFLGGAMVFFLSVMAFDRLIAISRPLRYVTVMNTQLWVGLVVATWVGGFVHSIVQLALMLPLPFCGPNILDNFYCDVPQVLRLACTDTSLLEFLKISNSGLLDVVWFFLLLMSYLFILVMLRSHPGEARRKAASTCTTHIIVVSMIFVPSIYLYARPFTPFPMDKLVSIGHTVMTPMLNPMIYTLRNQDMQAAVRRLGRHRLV
Procedure, shortened: as §1

Measured: odorant receptor agonist call;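 note: active if original authors judged signal statistically different from baseline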

OR4D1 (Homo sapiens), sequence (Q15615 whole entry): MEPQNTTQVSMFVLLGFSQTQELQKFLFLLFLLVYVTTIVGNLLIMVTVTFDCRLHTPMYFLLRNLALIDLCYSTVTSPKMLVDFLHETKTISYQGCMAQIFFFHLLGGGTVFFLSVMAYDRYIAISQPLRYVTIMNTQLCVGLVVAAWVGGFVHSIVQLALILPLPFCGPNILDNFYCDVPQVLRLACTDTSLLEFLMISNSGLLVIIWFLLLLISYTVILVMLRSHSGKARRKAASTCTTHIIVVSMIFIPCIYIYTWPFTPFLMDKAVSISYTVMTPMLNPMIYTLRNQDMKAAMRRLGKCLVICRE

Cc1c([N+](=O)[O-])c(C)c([N+](=O)[O-])c(C(C)(C)C)c1[N+](=O)[O-]
inactive: OR4D1 (Homo sapiens) | OR4D10 (Homo sapiens) | OR4D11 (Homo sapiens) | OR4D2 (Homo sapiens) | OR4D5 (Homo sapiens)

C=CCOC(=O)Cc1ccccc1
inactive: all assays above
